Test results taken from ChEMBL document CHEMBL4190262, “Tuning of β-glucosidase and α-galactosidase inhibition by generation and in situ screening of a library of pyrrolidine-triazole hybrid molecules” (Eur J Med Chem, 2017).
Calls of active or inactive are those of the source. The calls are words filed in the database; no cut-off is given here.

Columns and labels:
Prunus dulcis = assay: Inhibition of almond beta-glucosidase at 1 mM using p-nitrophenyl glycopyranoside preincubated for 5 mins followed by substrate addition measured after 20 mins by visible absorption spectroscopic method relative to control
Procedure, shortened: (§1)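 Test compound at 1 mM in well. Mix: 0.01–0.5 units/mL enzyme plus 10 mM p-nitrophenyl glycopyranoside (aqueous solution), buffered to the enzyme's optimal pH. Enzyme and inhibitor preincubated 5 min at rt. Substrate then added and incubated 20 min at 37 °C. Stopped with sodium borate (pH 9.8). p-Nitrophenolate read at 405 nm. Duplicates averaged.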

Saccharomyces cerevisiae = assay: Inhibition of yeast alpha glucosidase at 1 mM using p-nitrophenyl glycopyranoside preincubated for 5 mins followed by substrate addition measured after 20 mins by visible absorption spectroscopic method relative to control; procedure, shortened: as §1
[1] = target: T1, Lysosomal acid glucosylceramidase (Homo sapiens, UniProt P04062); assay: Inhibition of human lysosomal beta-glucocerebrosidase using 4-methylumbelliferyl-beta-D-glucopyranoside as substrate preincubated for 45 mins followed by substrate addition measured after 30 mins by fluorescence spectroscopic method
T1 sequence (P04062 whole entry): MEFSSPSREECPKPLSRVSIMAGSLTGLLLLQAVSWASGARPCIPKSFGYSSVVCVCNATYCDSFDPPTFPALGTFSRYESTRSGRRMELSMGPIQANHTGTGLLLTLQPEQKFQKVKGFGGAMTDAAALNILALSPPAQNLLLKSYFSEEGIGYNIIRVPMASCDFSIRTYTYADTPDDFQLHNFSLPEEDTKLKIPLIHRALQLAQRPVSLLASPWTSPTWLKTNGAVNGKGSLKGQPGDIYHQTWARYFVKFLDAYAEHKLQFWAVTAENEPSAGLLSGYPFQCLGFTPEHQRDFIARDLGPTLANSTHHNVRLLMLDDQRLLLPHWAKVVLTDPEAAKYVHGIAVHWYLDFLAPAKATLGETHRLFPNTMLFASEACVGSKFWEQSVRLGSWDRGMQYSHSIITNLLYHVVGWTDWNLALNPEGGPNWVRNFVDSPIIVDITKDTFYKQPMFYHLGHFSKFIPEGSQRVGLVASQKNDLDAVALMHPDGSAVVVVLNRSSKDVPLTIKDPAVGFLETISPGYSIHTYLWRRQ
Procedure, shortened: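 Enzyme in 100 mM McIlvaine buffer pH 5.2 with 0.25% sodium taurocholate and 0.1% Triton X-100, with inhibitor. Preincubated at 0 °C for 45 min, then started with 3 mM 4-methylumbelliferyl glycoside substrate solution and incubated 30 min at 37 °C. Stopped with 400 mM glycine-NaOH pH 10.6. 4-Methylumbelliferone fluorescence read at ex 362/em 450 nm.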

Aspergillus niger = assay: Inhibition of Aspergillus niger amyloglucosidase at 1 mM using p-nitrophenyl glycopyranoside preincubated for 5 mins followed by substrate addition measured after 20 mins by visible absorption spectroscopic method relative to control; procedure, shortened: as §1
Bos taurus = species on record: Bos taurus; assay: Inhibition of bovine kidney alpha-L-fucosidase at 1 mM using p-nitrophenyl glycopyranoside preincubated for 5 mins followed by substrate addition measured after 20 mins by visible absorption spectroscopic method relative to control; procedure, shortened: as §1
[2] = target: Beta-galactosidase (Escherichia coli) (UniProt Q8VNN2); assay: Inhibition of Escherichia coli beta-galactosidase at 1 mM using p-nitrophenyl glycopyranoside preincubated for 5 mins followed by substrate addition measured after 20 mins by visible absorption spectroscopic method relative to control; procedure, shortened: as §1
Sequence of Beta-galactosidase (Escherichia coli) (Q8VNN2 whole entry, looked up): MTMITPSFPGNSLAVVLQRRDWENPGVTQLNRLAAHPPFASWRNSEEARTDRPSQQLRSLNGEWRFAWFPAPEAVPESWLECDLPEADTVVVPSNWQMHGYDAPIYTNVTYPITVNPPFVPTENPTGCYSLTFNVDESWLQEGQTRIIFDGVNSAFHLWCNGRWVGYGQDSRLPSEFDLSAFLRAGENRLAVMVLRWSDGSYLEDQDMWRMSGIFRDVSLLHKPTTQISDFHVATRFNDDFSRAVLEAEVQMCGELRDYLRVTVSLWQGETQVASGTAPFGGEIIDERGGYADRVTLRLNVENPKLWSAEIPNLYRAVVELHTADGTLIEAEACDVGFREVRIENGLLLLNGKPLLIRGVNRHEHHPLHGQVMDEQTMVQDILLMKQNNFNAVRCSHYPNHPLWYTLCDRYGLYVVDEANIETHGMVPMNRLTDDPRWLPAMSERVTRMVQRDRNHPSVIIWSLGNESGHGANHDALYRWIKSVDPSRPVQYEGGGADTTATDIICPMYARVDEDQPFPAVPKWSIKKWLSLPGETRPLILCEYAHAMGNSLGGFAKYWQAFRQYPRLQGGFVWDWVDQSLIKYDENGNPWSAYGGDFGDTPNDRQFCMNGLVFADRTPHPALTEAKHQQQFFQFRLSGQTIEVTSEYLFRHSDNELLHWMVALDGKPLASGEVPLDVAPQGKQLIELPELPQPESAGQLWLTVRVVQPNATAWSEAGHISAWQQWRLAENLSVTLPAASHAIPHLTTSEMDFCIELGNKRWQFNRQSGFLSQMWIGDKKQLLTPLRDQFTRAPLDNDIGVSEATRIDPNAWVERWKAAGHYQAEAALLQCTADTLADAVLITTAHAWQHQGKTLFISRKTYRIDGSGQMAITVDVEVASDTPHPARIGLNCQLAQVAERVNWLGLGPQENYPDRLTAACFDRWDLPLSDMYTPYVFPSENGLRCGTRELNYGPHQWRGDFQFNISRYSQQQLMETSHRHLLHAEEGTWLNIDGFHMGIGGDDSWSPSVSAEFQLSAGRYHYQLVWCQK

Beta-galactosidase = target: T2, Beta-galactosidase (Bos taurus, UniProt Q58D55); assay: Inhibition of bovine liver beta-galactosidase using p-nitrophenyl glycopyranoside preincubated for 5 mins followed by substrate addition measured after 20 mins by visible absorption spectroscopic method
T2 sequence (Q58D55 whole entry): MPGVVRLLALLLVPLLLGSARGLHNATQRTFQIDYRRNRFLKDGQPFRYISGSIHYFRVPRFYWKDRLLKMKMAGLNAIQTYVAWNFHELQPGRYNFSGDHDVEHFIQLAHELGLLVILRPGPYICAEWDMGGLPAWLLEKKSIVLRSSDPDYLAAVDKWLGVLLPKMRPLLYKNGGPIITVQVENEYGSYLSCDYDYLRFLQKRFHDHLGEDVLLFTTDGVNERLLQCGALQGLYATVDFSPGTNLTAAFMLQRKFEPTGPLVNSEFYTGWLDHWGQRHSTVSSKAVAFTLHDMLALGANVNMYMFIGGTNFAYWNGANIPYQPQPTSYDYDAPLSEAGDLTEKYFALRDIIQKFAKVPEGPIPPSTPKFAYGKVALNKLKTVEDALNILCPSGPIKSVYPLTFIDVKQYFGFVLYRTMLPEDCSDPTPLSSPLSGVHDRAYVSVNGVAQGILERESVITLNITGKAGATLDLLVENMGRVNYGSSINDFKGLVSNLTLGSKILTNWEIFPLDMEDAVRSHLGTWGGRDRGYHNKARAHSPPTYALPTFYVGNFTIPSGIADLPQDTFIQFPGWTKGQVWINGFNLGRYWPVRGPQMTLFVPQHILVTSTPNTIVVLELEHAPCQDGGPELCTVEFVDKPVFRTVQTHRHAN
Procedure, shortened: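 IC50 determined only for compounds giving ≥80% inhibition at 1 mM, read from plots of % inhibition versus inhibitor concentration. p-Nitrophenyl glycopyranoside substrate (10 mM solution) at the enzyme's optimal pH, with 0.01–0.5 units/mL enzyme. 5 min rt preincubation with enzyme, then 20 min at 37 °C. Borate stop (pH 9.8), absorbance at 405 nm. Duplicates averaged.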

SMILES	inhibition (Prunus dulcis) [%]	inhibition (Saccharomyces cerevisiae)	IC50 [1] [µM]	inhibition (Aspergillus niger)	inhibition (Bos taurus) [%]	inhibition [2]	IC50 (Beta-galactosidase) [µM]
O[C@@H]1[C@H](O)CN[C@@H]1Cn1cc(-c2ccccc2)nn1	< 53	inactive	28	inactive	17	inactive	173
O[C@@H]1[C@H](O)CN[C@H]1Cn1cc(-c2ccccc2)nn1	97	inactive	11	38%	40	inactive	458
